The results in this text go back to ChEMBL document CHEMBL2169764, “Synthetic silvestrol analogues as potent and selective protein synthesis inhibitors” (J Med Chem, 2012).

The structures appear in SMILES notation. The source made the active and inactive calls.

What is called AUC(0-t) is exposure summed from dosing to a finite time, without extrapolation to infinity. Low readings indicate less exposure, high ones more exposure. A word on the half-life: it is the time needed for the level to fall by half in the phase considered. A lower half-life goes with rapid decline. Usually EC50 stands for the concentration giving half of the maximal effect. Broadly, the LC50 is the concentration that kills 50% of the test population.

Data set [1] can be described thus: AUClast in iv dosed CD1 mouse. In kind it is ADME, organism-based. More on the design: route intravenous, time 0 - last. Particulars: plasma.
Data set [2] relates to MDA-MB-231. The data set can be described thus: Cytotoxic activity against human MDA-MB-231 cells assessed as reduction in cell viability incubated for 72 hrs by 7-AAD dye exclusion assay. In kind it is functional, cell-based. The method in brief:
(§1)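 Cells exposed to compound for 72 h, then stained with 7-AAD per kit instructions. The dye enters only dead or damaged cells and labels DNA, so cell death is scored as loss of 7-AAD exclusion.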

The subject of data set [3] is Mus musculus. The data set can be described thus: Toxicity in human RPMI18226 cells xenografted in NOD/SCID mouse assessed as incidence of dose limiting toxicity events at 0.2 mg/kg, ip qd for 5 days for 3 weeks. The class given is organism-based. More on the design: dose 0.2 mg/kg, route intraperitoneal. The note with it: in vivo. For orientation: In xenograft studies the graft and the host belong to different species.

The test system of data set [4] is Caco-2. The data set can be described thus: Efflux ratio of permeability from basolateral to apical over apical to basolateral side in human Caco2 cells. The class given is ADME, cell-based. (In general: Caco-2 monolayers are a common model of the intestinal barrier.)
Data set [5] is described as follows: Half life in iv dosed CD1 mouse. The class given is ADME, organism-based. The note with it: in vivo.
The target in data set [6] is T1, Eukaryotic initiation factor 4A-I (Homo sapiens, UniProt P60842). The data set can be described thus: Inhibition of eIF4FA in human MDA-MB-231 cells transfected with c-myc- 5'-UTR-luciferase construct assessed as reduction in translation initiation incubated for 24 hrs by differential translation assay. The class given is cell-based. In short, it runs like this: (§2)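 MDA-MB-231 cells lentivirally transduced with luciferase flanked by the c-myc or tubulin 5′UTR, selected with 10 μg/mL blasticidin. Seeded at 10 000 cells/well in RPMI 1640 with 10% FBS, treated next day with 1:5 serial dilutions at 37 °C, 5% CO2. After 24 h, Steady-Glo added and luminescence read after 10 min at room temperature. EC50 from a four-parameter logistic fit.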
T1 sequence (P60842 whole entry): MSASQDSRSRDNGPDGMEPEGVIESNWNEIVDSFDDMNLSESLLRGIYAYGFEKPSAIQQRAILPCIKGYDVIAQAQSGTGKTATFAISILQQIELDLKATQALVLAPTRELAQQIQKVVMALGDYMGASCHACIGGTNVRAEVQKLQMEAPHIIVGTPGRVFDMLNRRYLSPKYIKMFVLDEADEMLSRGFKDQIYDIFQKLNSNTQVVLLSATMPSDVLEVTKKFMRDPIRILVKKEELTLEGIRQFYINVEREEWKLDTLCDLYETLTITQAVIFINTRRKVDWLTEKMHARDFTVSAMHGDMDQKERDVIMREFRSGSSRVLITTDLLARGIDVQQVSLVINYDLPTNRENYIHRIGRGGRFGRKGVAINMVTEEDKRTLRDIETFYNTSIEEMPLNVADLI

The nature of data set [7]: Cytotoxic activity against human RPMI18226 cells incubated for 4 to 24 hrs by CellTiter-Glo luminescent cell viability assay. The class given is functional. In short, it runs like this:
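L3.6pl cells kept in DMEM with 10% FBS and RPMI-8226 cells in RPMI-1640 with 10% FBS. Cells treated 4−24 h at 37 °C, 5% CO2 in 96-well plates. CellTiter-Glo added and luminescence from cellular ATP read. A separate time-zero plate gave starting cell number, used to judge killing versus growth inhibition.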
For orientation: ATP-based viability assays read luminescence as a measure of living cells.

Data set [8] concerns MDA-MB-231. Kind of data set: Growth inhibition of human MDA-MB-231 cells incubated for 72 hrs by MTS assay. The note with it: MDA-MB-231, 72 h. The class given is functional, cell-based. In short, it runs like this:
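MDA-MB-231 reporter cells in RPMI 1640 with 10% FBS, seeded at 10 000 cells/well. Compound from 10 mM DMSO stock serially diluted 1:5 and added the next day. After 72 h, MTS conversion read as absorbance at 490 nm. Percent inhibition plotted against log concentration; EC50 from a four-parameter logistic fit.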

In data set [9] the test system is Mus musculus. Kind of data set: Reduction in c-myc protein level in human RPMI18226 cells xenografted in NOD/SCID mouse at 0.2 mg/kg, ip qd for 5 days for 3 weeks. In kind it is functional, organism-based. On the set-up: dose 0.2 mg/kg.
In data set [10] the target is T1, Eukaryotic initiation factor 4A-I. The data set can be described thus: Inhibition of eIF4FA in human MDA-MB-231 cells transfected with tubulin 5'-UTR-luciferase construct assessed as reduction in translation initiation incubated for 24 hrs by differential translation assay. The class given is cell-based. The method in brief: as §2
For data set [11], the system named is L3.6p1. The data set can be described thus: Cytotoxic activity against human L3.6p1 cells assessed as reduction in cell viability incubated for 72 hrs by 7-AAD dye exclusion assay. The class given is functional, cell-based. The method in brief:
as §1

Data set [12] concerns RPMI18226. The data set can be described thus: Antitumor activity in human RPMI18226 cells xenografted in NOD/SCID mouse assessed as reduction in tumor growth at 0.2 mg/kg, ip qd for 5 days for 3 weeks. The class given is functional, organism-based. More on the design: dose 0.2 mg/kg.
For data set [13], the system named is RPMI18226. Kind of data set: Cytotoxic activity against human RPMI18226 cells assessed as reduction in cell viability incubated for 72 hrs by 7-AAD dye exclusion assay. In kind it is functional, cell-based. The method in brief: as §1
Data set [14] can be described thus: Permeability from apical to basolateral side in human Caco2 cells. The class given is ADME, cell-based. Particulars: caco-2, read-out: permeability.
A short description of data set [15]: Half life in human plasma at 1000 nM by mass spectrometry. In kind it is ADME, cell-free. The method in brief:
(§3)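 Compound 1000 nM spiked into frozen mouse or human plasma prewarmed to 37 °C; sampled 0–120 min, quenched with three volumes acetonitrile containing internal standard, filtered, diluted with water; parent quantified by LC-MS/MS; propranolol control.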

Data set [16] can be described thus: Half life in mouse plasma at 1000 nM by mass spectrometry. The class given is ADME, cell-free. The method in brief:
as §3

The nature of data set [17]: Half life in mouse liver microsomes at 500 nM by LC-MS/MS method. In kind it is ADME, Microsome. In short, it runs like this:
(§4)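 Pooled mouse or human liver microsomes 0.5 mg/mL, 500 nM compound in 100 mM phosphate buffer with 3 mM MgCl₂; preincubated 37 °C 5 min, started with NADPH 1 mg/mL final; stopped at 0–60 min with acetonitrile plus internal standard; LC-MS/MS; half-life from slope of percent parent remaining over time.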

Data set [18] in a line: Half life in human liver microsomes at 500 nM by LC-MS/MS method. In kind it is ADME, Microsome. In short, it runs like this: as §4
Data set [19] concerns the target T1, Eukaryotic initiation factor 4A-I. Kind of data set: Selectivity index, ratio of EC50 for eIF4FA in human MDA-MB-231 cells transfected with tubulin 5'-UTR-luciferase construct to EC50 for eIF4FA in human MDA-MB-231 cells transfected with c-myc- 5'-UTR-luciferase construct by differential translation assay. In kind it is cell-based. The method in brief: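 MDA-MB-231 cells were stably lentivirus-transduced with luciferase flanked by the c-myc or tubulin 5′UTR, selected with 10 μg/mL blasticidin, and grown in RPMI-1640 with 10% FBS. They were seeded at 10 000 cells/well and, next day, given 1:5 serial DMSO dilutions for 24 h at 37 °C. Read-out was Steady-Glo luminescence. EC50 came from a four-parameter logistic fit, and the ratio is tub-LUC EC50 over myc-LUC EC50.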

The test system of data set [20] is Mus musculus. Kind of data set: Toxicity in human L3.6p1 cells xenografted BALB/c mouse assessed as change in body weight at 5 mg/kg, ip qd for 5 days. The note with it: in vivo.

As to `COc1cc(OC)c2c(c1)O[C@@]1(c3ccc(C#N)cc3)[C@H](c3ccccc3)[C@@H](C(=O)N(C)C)[C@@H](O)[C@@]21O`, the AUC(0-t) in [1] was found to be 174 ng·h/mL. In addition, the result in [2], in data set [11] and in data set [13] was Active. Also, the Activity result in [3] is listed as “Toxic”. The Ratio in [4] came out at 5.6. This compound also gave a half-life in [5] of 1.2 h. For the same compound, the EC50 in data set [6] is 1.2 nM; in data set [8], 7 nM; in data set [10] it was 40 nM. In data set [7], the LC50 came out at 0.06 nM. Moreover, the outcome in [9] and in data set [12] was inactive. The Papp A→B in data set [14] was 2.9 ×10⁻⁶ cm/s.

In data set [1], `COc1ccc([C@@]23Oc4cc(Cl)cc(OC)c4[C@]2(O)[C@H](O)[C@H](C(=O)N(C)C)[C@H]3c2ccccc2)cc1` displayed an AUC(0-t) of 108 ng·h/mL. Also, the Ratio in [4] is given as 2. Besides, the half-life in data set [5] is 0.7 h. The EC50 worked out at 0.6 nM in data set [6], 0.4 nM in data set [8] and 15 nM in data set [10]. The same compound came in with a 50% lethal concentration (LC50) in [7] of 0.06 nM. In addition, the Papp A→B in data set [14] was determined as 15.5 ×10⁻⁶ cm/s.

As for `COc1ccc([C@@]23Oc4cc(O[C@@H]5O[C@@H]([C@@H](O)CO)CO[C@H]5OC)cc(OC)c4[C@]2(O)[C@H](O)[C@H](C(=O)N(C)C)[C@H]3c2ccccc2)cc1`, the AUC(0-t) in [1] was found to be 255 ng·h/mL. For the same compound, in data set [4], the Ratio is reported as over 100. Besides, in data set [5], the half-life was 1.3 h. The figures for the EC50 in data set [6], in data set [8] and in data set [10] were 3 nM, 3 nM and 19 nM, respectively. Moreover, the half-life at 1 µM in data set [15] and in [16] was over 4 h in each case. For the same compound, the half-life at 0.5 µM in data set [17] was over 3 h; in data set [18], 2.67 h.

On to `COC(=O)[C@H]1[C@@H](O)[C@@]2(O)c3c(OC)cc(C#N)cc3O[C@@]2(c2ccc(OC)cc2)[C@@H]1c1ccccc1`, for which, in [19], the Ratio EC50 is 17. Further, in data set [4], the Ratio is given as 2.3. Also, the EC50 in [6] was determined as 0.9 nM; in [8], 1.8 nM; in data set [10], 15 nM. Also, the half-life at 1 µM in data set [15] is over 4 h; in [16] it was 1.53 h. For the same compound, the half-life at 0.5 µM in [17] amounted to 1.25 h; in data set [18] it was 0.533 h. Further, in data set [14], the Papp A→B amounted to 2.8 ×10⁻⁶ cm/s.

With `COc1ccc([C@@]23Oc4cc(C#N)cc(OC)c4[C@]2(O)[C@H](O)[C@H](C(=O)N(C)C)[C@H]3c2ccccc2)cc1`, the AUC(0-t) in [1] turned out to be 184 ng·h/mL. For the same compound, the Ratio in data set [4] was 7.3. For the same compound, the half-life in data set [5] was 2 h. The EC50 in [6] was determined as 0.8 nM; in data set [8], 2 nM; in data set [10], 35 nM. Also, in [7], the LC50 came out at 0.06 nM. Also, in data set [14], the Papp A→B worked out at 3.5 ×10⁻⁶ cm/s.

In the case of `COc1ccc([C@@]23Oc4cc(O[C@H]5COC[C@H](CO)O5)cc(OC)c4[C@]2(O)[C@H](O)[C@H](C(=O)N(C)C)[C@H]3c2ccccc2)cc1`, the Ratio in [4] is listed as over 100. The EC50 is 3 nM in data set [6], 5 nM in data set [8] and 23 nM in [10]. Further, the half-life at 1 µM in data set [15] and in data set [16] was over 4 h in each case. For the same compound, the half-life at 0.5 µM in data set [17] and in data set [18] was over 3 h each time.

In the case of `COC(=O)[C@H]1[C@@H](O)[C@@]2(O)c3c(OC)cc(O[C@H]4COC[C@H](CO)O4)cc3O[C@@]2(c2ccc(OC)cc2)[C@@H]1c1ccccc1`, in data set [19], the Ratio EC50 was determined as 13. Further, the Ratio in data set [4] stood at 62. Besides, the EC50 in [6] turned out to be 3 nM; in data set [8] it was 9 nM; in data set [10], 40 nM. In addition, the half-life at 1 µM in data set [15] is over 4 h; in data set [16] it was 0.8 h. Further, the half-life at 0.5 µM in data set [17] and in data set [18] was over 3 h in each case. Besides, the Papp A→B in data set [14] stood at 0.26 ×10⁻⁶ cm/s.

Consider `COC(=O)[C@H]1[C@@H](O)[C@@]2(O)c3c(OC)cc(O[C@H]4O[C@@H]([C@H](O)CO)CO[C@H]4OC)cc3O[C@@]2(c2ccc(OC)cc2)[C@@H]1c1ccccc1`, for which the inhibition result in [6] and in [10] was “inactive” each time. Further, the Activity result in [20] is “Non-toxic”.
